A selection: hits, their analogues and other compounds. The true share with any hit is near 0.54%.
PKD1 inh: PKD1 (human) kinase inhibition; Q15139; PKD1 kinase fluorescence polarization assay; inhibition, % (concentration not given with the values); 0.056% of 200,000 active; AID 797; in the data active means inhibition above about 50%
ASAP1 inh: blocks human ASAP1-stimulated Arf1 GTP hydrolysis; Q9ULH1; GDP FP detection; inhibition, % at 16.5 µM; 0.19% of 360,000 active; AID 624377; in the data active means inhibition above about 25%;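 further: 0% = vehicle with enzyme and substrate and 100% = no enzyme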
Target sequence (Q9ULH1 325-724 limits assumed): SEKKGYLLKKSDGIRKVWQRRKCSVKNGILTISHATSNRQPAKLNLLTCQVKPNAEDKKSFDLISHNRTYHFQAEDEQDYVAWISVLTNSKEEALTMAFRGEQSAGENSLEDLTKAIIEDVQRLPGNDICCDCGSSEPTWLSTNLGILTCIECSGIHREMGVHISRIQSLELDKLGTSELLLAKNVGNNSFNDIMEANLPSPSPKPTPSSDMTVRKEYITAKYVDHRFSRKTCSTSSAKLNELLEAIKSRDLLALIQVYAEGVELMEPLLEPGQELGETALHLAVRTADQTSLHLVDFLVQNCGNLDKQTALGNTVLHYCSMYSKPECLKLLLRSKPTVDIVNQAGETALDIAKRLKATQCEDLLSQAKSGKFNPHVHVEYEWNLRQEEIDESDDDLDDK
PP5 primary: PP5 (human) phosphatase inhibition; P53041; purified PP5c, OMFP substrate fluorescence; inhibition, % at 6.7 µM; 0.18% of 320,000 active; AID 1987;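 active means inhibition above the campaign's mean inhibition across all tested compounds plus 3 SD, cut at about 9.5% in these data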;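 further: 0% = DMSO only and 100% = 100 µM cantharidin control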
ARFGAP1 inh: inhibits rat ARF GTPase activating protein 1; Q62848; Arfgap1-stimulated ARF1 GTP hydrolysis, GDP FP detection; inhibition, % at 16.5 µM; 0.26% of 360,000 active; AID 651572;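 active means inhibition above a per-plate limit, mean inhibition of low control wells plus 3 SD, cut at about 25% in these data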;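 further: 0% = DMSO wells with enzyme and 100% = wells lacking Arfgap1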
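Material – truncated rat Arfgap1 GAP domain · Buffer or medium – HEPES-based buffer, pH 7.5 · Reagent – human ARF1(Δ1-17)-GTP substrate · Dosing – 16.5 µM single point, 1.26% DMSO · Schedule – GTP hydrolysis reaction 2 h at 25 °C · Technique – GDP detection by fluorescence polarization · Benchmarks – No-Arfgap1 wells (100%) versus DMSO full-reaction wells (0%) · Repeats – single replicate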
ARFGAP1 confirm: rat ARFGAP1 inhibition, confirmed; shares compounds with ARFGAP1 inh; ARFGAP1-stimulated ARF1 GTP hydrolysis, GDP tracer FP; inhibition, % at 16.5 µM; 30% of 890 active; AID 651608;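 active means average inhibition over triplicates above the hit cutoff set in the earlier primary screen, cut at about 25% in these data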;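 further: 0% = Arfgap1 plus ARF1-GTP with DMSO and 100% = wells lacking Arfgap1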
* hit, by the source's call; nt = not tested or not shown.

SMILES	PKD1 inh	ASAP1 inh	PP5 primary	ARFGAP1 inh	ARFGAP1 confirm
CC(C)C[C@@H]1COc2cc(NCCCN3CCOCC3)ccc2S(=O)(=O)N1	nt	-8.2	nt	-8.9	nt
COc1ccc(S(=O)(=O)NC(=O)C2(C)CCN2C(=O)CC2CC2)cc1 (stereo unspecified)	nt	5.9	nt	-4.9	nt
C[C@H](CO)N1C[C@H](C)[C@@H](CN(C)S(=O)(=O)c2cn(C)cn2)OCc2cnnn2CCCC1=O	nt	-0.7	nt	50.9*	-1.4
CCc1c(-c2cccc(OC)c2)ncn1CCc1ccccc1OC	nt	1.8	nt	6.6	nt
O=C1Cc2ccccc2C(=O)N1	nt	35.5*	nt	25.5*	28.3*
CN1CCC(OC(=O)COc2ccccc2)CC1	-3.5	-0.2	0.6	-1.7	nt
CCOC(=O)c1ccc(Nc2cc(C)nc(-c3ccccc3)n2)cc1	nt	19.2	5.5	27.0*	15.4
O=C(NCc1ccccc1C(F)(F)F)C1CC(c2ccc(C(F)(F)F)cc2)=NO1 (stereo unspecified)	nt	-4.4	5.6	28.1*	6.9
Cc1ccc(C(=O)NCCC2=CCCCC2)cc1S(=O)(=O)N1CCOCC1	nt	-7.2	-0.9	-0.9	nt
CCOc1ccc(C(NC(=O)CC)c2c(O)ccc3ccccc23)cc1 (stereo unspecified)	nt	7.3	0.8	1.5	nt
CCOC(=O)C1=C(CBr)NC(=O)NC1C (stereo unspecified)	-8.8	9.3	-1.2	32.7*	0.5
O=C(Nc1sc2c(c1C(=O)O)CCCCC2)c1ccco1	-3.6	-3.8	2.8	6.6	nt
CC(C)C1=CC2C3C(C(C(C)C)=CC(=O)[C@@]3(C)O)C1C(=O)C2(C)O (stereo partly specified)	nt	-6.9	nt	11.7	nt
Cc1cc(Nc2ccccc2)n(-c2ccc(C(=O)O)cc2)n1	-5.8	4.2	1.7	5.1	nt
O=C(c1cc2ccccc2o1)N1CCN(Cc2nc3ccccc3s2)CC1	nt	10.6	nt	25.7*	-1.7
Cc1ccc(NC2=CC(=O)C(=O)c3ccccc32)cc1	-4.4	17.7	1.6	0.8	nt
Cc1ccc(C)c(N(C(=O)Cn2nnc(-c3cccs3)n2)C(C(=O)NC2CCCC2)c2ccncc2)c1 (stereo unspecified)	8.0	-9.1	2.4	31.3*	-3.3
O=C(Nc1ccc(S(=O)(=O)N2CCOCC2)cc1)c1cc(-c2cc(Cl)ccc2O)n[nH]1	nt	6.5	4.5	41.0*	28.9*
COc1ccc(N2CCN(C(=O)c3ccc(C(C)(C)C)cc3)CC2)cc1	-5.1	4.3	0.9	27.9*	-3.8
COc1ccc(Cl)cc1NC(=O)Cn1c(=O)oc2ccccc21	nt	2.0	-0.3	20.6	nt
COc1ccccc1NS(=O)(=O)c1cc2c(cc1C)NC(=O)CO2	nt	15.2	1.4	51.3*	6.0
COc1ccc(-n2nc(C)cc2Nc2ccccc2C(=O)O)cc1	nt	-5.9	2.8	24.8*	0.3
Cc1ccc(OCC(=O)Oc2cccc(C)c2)cc1	nt	7.7	0.8	25.9*	-5.3
O=[N+]([O-])c1ccc(C=NNC(=S)Nc2ccc(F)cc2)cc1	nt	5.7	nt	10.0	nt
COc1cccc(/C=N/NC(=O)c2ccc(-c3ccccc3)cc2)c1O	-0.6	-2.6	1.8	36.7*	30.3*
SMILES	PKD1 inh	ASAP1 inh	PP5 primary	ARFGAP1 inh	ARFGAP1 confirm
CCCCn1nnnc1C1(C)CCC(=O)N1CCCn1ccnc1 (stereo unspecified)	nt	2.9	nt	6.7	nt
Cc1cc(O)cc(=O)n1-c1cc(Cl)cc(Cl)c1	nt	-1.5	nt	6.0	nt
Cc1c(C(=O)NN)nn(-c2ccc(Cl)cc2)c(=O)c1C#N	-1.2	6.7	1.8	24.6*	-1.1
CN(C)S(=O)(=O)c1ccc(C(=O)N(c2ccccn2)c2ccccn2)cc1	-5.6	-13.3	0.1	30.6*	-0.8
CCOc1ccc(Cl)cc1-c1cc(C(=O)Nc2ccc(OC)cc2OC)[nH]n1	nt	13.9	nt	60.4*	121.3*
CC1=C(C(=O)N(C(C)C)C(C)C)CC(CC(=O)NC(c2ccccc2)c2ccccc2)C(=O)N1CCC1=CCCCC1 (stereo unspecified)	nt	0.3	nt	6.2	nt
Cc1ccc2nc(-c3ccc(F)cc3)c(Cc3ccsc3)n2c1	nt	-1.6	nt	-5.0	nt
COc1ccc(-n2c(SCC(N)=O)nc3sc4c(c3c2=O)CCN(C)C4)cc1	3.6	22.5	4.0	37.3*	37.1*
CC(=O)N(C)C1=C(N2CCOCC2)C(=O)c2ccccc2C1=O	-10.8	nt	5.6	nt	nt
O=C(CNC(=O)c1ccc(Br)o1)Nc1cccc(-c2cnc3ccccc3n2)c1	-5.6	-6.4	0.8	25.1*	4.2

From PubChem
